Assay results reported in ChEMBL document CHEMBL1152191, “Identification and optimization of N3,N6-diaryl-1H-pyrazolo[3,4-d]pyrimidine-3,6-diamines as a novel class of ACK1 inhibitors” (Bioorg Med Chem Lett, 2008).

How the values were obtained:
Activated CDC42 kinase 1 [1] = target: T1, Activated CDC42 kinase 1 (Homo sapiens, UniProt Q07912); experiment: Inhibition of flag-tagged ACK1 autophosphorylation expressed in human 293 cells; assay type: cell-based, HEK293
How it was run: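 293 cells stably expressing Flag-ACK1 are detached with PBS/EDTA, washed, and pre-incubated in suspension with DMSO or compound. They are then re-plated for 2 h in medium with 10% FCS, with directly lysed cells as control. Autophosphorylation is read by anti-pTyr western blot after Flag IP, and IC50 determined.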

Activated CDC42 kinase 1 [2] = target: T1, Activated CDC42 kinase 1; experiment: Inhibition of histidine-tagged ACK1 (amino acids 117 to 489) expressed in SF9 cells
[3] = target: Tyrosine-protein kinase BTK (Homo sapiens, UniProt Q06187); experiment: Inhibition of BTK
[4] = target: Tyrosine-protein kinase Lck (Homo sapiens, UniProt P06239); experiment: Inhibition of LCK
[5] = target: Vascular endothelial growth factor receptor 2 (Homo sapiens, UniProt P35968); experiment: Inhibition of KDR
[6] = target: T2, Tyrosine-protein kinase JAK3 (Homo sapiens, UniProt P52333); experiment: Inhibition of Jak3
T2 sequence (P52333 whole entry): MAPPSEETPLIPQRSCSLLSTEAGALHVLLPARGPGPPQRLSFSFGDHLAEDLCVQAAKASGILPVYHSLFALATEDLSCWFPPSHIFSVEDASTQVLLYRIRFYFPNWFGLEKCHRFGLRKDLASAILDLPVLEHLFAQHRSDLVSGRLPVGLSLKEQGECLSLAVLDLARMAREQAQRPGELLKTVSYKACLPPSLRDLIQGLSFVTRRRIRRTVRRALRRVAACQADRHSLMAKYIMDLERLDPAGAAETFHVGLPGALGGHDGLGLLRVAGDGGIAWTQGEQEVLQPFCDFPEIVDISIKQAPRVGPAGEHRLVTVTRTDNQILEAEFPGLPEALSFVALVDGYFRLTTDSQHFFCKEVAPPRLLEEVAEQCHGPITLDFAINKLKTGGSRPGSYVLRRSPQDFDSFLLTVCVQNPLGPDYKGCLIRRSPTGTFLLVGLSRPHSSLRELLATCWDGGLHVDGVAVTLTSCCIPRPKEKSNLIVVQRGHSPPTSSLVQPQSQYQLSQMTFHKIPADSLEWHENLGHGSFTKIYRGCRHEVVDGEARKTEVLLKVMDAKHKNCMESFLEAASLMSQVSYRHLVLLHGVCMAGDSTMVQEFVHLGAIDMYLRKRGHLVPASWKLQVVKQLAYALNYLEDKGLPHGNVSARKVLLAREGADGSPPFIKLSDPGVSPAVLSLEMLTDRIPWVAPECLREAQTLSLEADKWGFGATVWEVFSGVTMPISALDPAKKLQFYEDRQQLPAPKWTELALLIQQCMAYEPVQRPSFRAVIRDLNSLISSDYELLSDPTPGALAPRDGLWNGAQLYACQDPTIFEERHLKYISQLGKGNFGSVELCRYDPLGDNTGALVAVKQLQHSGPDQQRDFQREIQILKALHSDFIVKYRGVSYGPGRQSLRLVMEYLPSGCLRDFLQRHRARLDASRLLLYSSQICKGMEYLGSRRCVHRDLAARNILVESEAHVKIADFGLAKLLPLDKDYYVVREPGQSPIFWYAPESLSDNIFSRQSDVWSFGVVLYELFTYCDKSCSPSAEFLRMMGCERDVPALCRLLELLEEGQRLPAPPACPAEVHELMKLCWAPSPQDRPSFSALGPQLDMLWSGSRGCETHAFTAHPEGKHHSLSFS

Angiopoietin-1 receptor = Angiopoietin-1 receptor (Homo sapiens, UniProt Q02763); experiment: Inhibition of Tie2
[7] = Volume of distribution at steady state in Sprague-Dawley rat at 0.5 mg/kg, iv; assay type: ADME, organism-based; parameters: dose 0.5 mg/kg, route intravenous; details: in vivo, read-out: Vdss
How it was run: (§1)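 Male Sprague–Dawley rats received 0.5 mg/kg as an iv dose, with n = 3 animals per study. CL, Vss, MRT and AUC were derived from the plasma concentration profile.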

[8] = Mean residence time in Sprague-Dawley rat at 0.5 mg/kg, iv; assay type: ADME, organism-based; parameters: dose 0.5 mg/kg, route intravenous; details: in vivo; how it was run: as §1
[9] = Clearance in Sprague-Dawley rat at 0.5 mg/kg, iv; assay type: ADME, organism-based; parameters: dose 0.5 mg/kg, route intravenous; details: in vivo; how it was run: as §1
[10] = AUC in Sprague-Dawley rat at 0.5 mg/kg, iv; assay type: ADME, organism-based; parameters: dose 0.5 mg/kg, route intravenous; details: plasma; how it was run: as §1
[11] = AUC in Sprague-Dawley rat at 0.4 mg/kg, iv; assay type: ADME, organism-based; parameters: dose 0.4 mg/kg, route intravenous; details: plasma
How it was run: (§2)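 Male Sprague–Dawley rats were dosed intravenously; clearance and AUC were taken from the plasma profile.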

[12] = Clearance in Sprague-Dawley rat at 0.4 mg/kg, iv; assay type: ADME, organism-based; parameters: dose 0.4 mg/kg, route intravenous; details: in vivo; how it was run: as §2
[13] = Oral bioavailability in Sprague-Dawley rat at 4 mg/kg; assay type: ADME, organism-based; details: in vivo

Chain of Tyrosine-protein kinase Lck (P06239 whole entry): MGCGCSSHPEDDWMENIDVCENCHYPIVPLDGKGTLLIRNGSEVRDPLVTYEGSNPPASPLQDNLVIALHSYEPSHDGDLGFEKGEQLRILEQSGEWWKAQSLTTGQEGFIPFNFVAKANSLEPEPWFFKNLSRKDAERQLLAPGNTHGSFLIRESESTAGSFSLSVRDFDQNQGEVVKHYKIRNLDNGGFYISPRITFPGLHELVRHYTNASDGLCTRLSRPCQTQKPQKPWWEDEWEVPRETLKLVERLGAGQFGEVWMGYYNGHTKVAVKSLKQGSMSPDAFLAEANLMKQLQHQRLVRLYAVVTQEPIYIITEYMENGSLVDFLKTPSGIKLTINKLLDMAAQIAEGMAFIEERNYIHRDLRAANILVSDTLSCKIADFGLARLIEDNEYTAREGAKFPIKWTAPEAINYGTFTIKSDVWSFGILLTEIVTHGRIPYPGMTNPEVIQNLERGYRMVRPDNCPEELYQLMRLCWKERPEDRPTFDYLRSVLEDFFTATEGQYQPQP
Chain of Vascular endothelial growth factor receptor 2 (P35968 whole entry): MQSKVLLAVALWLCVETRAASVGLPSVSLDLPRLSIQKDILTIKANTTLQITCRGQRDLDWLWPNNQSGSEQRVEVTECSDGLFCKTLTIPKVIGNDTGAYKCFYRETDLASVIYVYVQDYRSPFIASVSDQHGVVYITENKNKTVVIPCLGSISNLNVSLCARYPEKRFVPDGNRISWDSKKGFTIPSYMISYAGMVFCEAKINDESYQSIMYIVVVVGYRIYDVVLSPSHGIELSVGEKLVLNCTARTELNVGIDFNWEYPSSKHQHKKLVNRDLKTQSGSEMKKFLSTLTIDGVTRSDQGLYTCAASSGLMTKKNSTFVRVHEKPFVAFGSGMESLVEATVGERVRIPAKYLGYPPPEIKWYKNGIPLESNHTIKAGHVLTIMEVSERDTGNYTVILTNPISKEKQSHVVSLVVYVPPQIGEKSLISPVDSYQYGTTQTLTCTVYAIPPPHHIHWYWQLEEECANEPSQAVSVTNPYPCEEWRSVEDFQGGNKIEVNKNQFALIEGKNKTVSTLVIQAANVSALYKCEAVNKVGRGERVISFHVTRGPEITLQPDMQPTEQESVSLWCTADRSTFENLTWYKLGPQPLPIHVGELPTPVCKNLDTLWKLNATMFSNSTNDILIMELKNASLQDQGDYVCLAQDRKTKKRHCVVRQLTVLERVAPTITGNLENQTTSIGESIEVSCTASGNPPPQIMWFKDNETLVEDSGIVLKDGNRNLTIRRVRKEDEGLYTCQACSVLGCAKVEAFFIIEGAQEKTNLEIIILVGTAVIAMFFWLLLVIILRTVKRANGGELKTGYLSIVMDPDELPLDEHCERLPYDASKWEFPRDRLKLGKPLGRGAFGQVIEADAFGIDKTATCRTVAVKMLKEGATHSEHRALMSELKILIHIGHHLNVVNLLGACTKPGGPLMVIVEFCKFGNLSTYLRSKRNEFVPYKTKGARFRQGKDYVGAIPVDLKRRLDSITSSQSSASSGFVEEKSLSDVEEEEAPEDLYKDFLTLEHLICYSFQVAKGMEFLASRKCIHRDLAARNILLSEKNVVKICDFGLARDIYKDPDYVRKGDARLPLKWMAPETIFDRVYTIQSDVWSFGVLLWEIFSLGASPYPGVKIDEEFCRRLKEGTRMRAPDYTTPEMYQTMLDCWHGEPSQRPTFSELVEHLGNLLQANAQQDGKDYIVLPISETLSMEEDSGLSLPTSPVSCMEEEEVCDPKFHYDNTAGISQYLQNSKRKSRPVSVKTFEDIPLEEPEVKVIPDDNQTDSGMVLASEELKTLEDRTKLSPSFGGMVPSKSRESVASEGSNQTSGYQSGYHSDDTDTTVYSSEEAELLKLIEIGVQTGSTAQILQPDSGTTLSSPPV
T1 sequence (Q07912 whole entry): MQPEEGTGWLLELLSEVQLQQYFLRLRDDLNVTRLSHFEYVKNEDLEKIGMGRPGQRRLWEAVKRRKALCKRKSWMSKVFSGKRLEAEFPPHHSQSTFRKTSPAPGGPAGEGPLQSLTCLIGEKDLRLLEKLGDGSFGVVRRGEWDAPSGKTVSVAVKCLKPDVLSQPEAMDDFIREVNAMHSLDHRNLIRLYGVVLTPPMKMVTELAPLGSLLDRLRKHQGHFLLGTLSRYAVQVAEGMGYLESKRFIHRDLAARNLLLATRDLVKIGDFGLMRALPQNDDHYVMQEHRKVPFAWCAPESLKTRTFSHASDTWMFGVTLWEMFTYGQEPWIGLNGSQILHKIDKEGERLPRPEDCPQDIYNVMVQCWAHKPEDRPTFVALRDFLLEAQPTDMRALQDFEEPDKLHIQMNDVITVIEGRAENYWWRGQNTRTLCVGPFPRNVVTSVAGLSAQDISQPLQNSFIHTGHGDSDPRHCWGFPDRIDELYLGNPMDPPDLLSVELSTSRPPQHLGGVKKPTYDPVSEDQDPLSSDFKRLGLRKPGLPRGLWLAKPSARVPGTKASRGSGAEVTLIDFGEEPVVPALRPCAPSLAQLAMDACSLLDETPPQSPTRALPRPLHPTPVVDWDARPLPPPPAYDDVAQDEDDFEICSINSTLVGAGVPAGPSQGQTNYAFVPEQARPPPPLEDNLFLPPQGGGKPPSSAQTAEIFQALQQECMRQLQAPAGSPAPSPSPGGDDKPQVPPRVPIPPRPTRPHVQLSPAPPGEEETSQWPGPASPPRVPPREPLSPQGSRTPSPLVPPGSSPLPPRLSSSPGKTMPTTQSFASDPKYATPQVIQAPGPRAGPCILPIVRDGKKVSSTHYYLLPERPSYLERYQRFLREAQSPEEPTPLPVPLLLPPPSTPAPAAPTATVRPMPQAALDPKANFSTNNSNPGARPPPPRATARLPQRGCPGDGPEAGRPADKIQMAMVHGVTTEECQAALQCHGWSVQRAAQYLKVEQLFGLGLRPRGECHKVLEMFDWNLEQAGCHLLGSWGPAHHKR
Chain of Angiopoietin-1 receptor (Q02763 whole entry): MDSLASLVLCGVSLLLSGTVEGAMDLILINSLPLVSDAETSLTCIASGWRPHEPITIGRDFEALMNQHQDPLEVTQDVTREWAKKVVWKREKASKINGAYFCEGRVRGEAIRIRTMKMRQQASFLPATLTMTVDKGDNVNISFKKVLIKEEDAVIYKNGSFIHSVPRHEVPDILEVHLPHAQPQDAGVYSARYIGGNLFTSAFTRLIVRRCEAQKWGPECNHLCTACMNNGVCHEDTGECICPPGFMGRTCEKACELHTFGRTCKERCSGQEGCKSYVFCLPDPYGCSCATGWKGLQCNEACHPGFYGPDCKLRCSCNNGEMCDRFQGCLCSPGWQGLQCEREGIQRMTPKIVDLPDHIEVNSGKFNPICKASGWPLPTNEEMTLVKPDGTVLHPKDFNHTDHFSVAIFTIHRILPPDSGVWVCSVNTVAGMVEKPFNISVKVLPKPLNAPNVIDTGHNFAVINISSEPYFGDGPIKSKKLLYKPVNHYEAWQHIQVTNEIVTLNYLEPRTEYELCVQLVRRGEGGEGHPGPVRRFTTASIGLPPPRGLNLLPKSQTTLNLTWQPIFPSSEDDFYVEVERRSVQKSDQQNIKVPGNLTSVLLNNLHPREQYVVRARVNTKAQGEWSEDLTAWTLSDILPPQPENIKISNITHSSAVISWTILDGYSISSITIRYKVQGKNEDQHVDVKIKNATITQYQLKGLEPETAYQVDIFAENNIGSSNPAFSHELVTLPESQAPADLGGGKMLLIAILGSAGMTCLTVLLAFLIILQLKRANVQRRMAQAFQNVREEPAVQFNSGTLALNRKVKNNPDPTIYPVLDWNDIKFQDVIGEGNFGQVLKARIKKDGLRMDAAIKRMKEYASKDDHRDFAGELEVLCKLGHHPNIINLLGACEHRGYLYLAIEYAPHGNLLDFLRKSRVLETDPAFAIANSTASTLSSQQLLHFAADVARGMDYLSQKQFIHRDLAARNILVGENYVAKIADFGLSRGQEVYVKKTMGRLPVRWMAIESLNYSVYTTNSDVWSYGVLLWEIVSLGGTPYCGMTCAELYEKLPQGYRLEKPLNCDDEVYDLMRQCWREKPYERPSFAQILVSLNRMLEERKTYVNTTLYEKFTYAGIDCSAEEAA
Chain of Tyrosine-protein kinase BTK (Q06187 whole entry): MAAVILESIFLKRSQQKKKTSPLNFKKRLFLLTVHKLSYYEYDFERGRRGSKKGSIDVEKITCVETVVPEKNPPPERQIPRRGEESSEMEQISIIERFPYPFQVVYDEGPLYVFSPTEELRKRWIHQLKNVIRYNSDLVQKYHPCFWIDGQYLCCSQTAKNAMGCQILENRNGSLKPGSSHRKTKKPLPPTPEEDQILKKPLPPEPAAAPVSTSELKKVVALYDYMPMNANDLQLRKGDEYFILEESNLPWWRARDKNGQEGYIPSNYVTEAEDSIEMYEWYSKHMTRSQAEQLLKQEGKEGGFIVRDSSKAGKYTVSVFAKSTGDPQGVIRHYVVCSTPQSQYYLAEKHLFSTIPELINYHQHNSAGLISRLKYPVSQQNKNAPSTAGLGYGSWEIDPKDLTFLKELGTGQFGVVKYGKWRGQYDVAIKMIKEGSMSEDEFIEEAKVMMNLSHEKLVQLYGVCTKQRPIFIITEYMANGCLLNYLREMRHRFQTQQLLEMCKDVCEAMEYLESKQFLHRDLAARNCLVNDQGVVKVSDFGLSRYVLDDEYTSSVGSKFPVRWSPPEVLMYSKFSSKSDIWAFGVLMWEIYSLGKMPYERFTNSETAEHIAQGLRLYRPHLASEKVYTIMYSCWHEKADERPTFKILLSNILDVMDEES

| SMILES | IC50 (Activated CDC42 kinase 1 [1]) | Ki (Activated CDC42 kinase 1 [2]) | other results |
| --- | --- | --- | --- |
| Cc1cccc(C)c1Nc1nn(CC[C@@H](O)CO)c2nc(Nc3ccccc3)ncc12 | 60 nM | 30 nM | – |
| CN1CCN(CCn2nc(Nc3c(Cl)cccc3Cl)c3cnc(Nc4ccccc4)nc32)CC1 | 30 nM | 10 nM | – |
| COC(C)(C)CCn1nc(Nc2c(C)cccc2C)c2cnc(Nc3ccc(OCCN4CCCC4)c(F)c3)nc21 | 20 nM | 3 nM | Ki [3]: 125 nM; Ki [4]: 11 nM; Ki [5]: > 12500 nM; Ki [6]: > 12500 nM; Ki (Angiopoietin-1 receptor): > 2500 nM |
| COC(C)(C)CCn1nc(Nc2c(C)cccc2C)c2cnc(Nc3ccccc3)nc21 | 20 nM | 3 nM | – |
| CN(C)[C@@H]1CCN(CCn2nc(Nc3c(Cl)cccc3Cl)c3cnc(Nc4ccccc4)nc32)C1 | 20 nM | 10 nM | – |
| COC(C)(C)CCn1nc(Nc2c(C)cccc2C)c2cnc(Nc3ccc(N4CCN(C)CC4)cc3)nc21 | 20 nM | 2 nM | – |
| COC(C)(C)CCn1nc(Nc2c(Cl)cccc2Cl)c2cnc(Nc3ccc(N4CCNCC4)cc3)nc21 | 10 nM | 12 nM | Vd [7]: 15.4 L/kg; MRT [8]: 3.6 h; clearance [9]: 70 mL/min/kg; AUC [10]: 117 ng·h/mL |
| COC(C)(C)CCn1nc(Nc2c(Cl)cccc2Cl)c2cnc(Nc3ccc(OCCN4CCCC4)c(F)c3)nc21 | 30 nM | 2 nM | Vd [7]: 7.7 L/kg; MRT [8]: 2.7 h; clearance [9]: 48.3 mL/min/kg; AUC [10]: 174 ng·h/mL |
| COC(C)(C)CCn1nc(Nc2ccccc2)c2cnc(Nc3ccccc3)nc21 | – | > 4000 nM | – |
| COC(C)(C)CCn1nc(Nc2c(C)cccc2C)c2cnc(Nc3ccc(OCCN4CCCC4)cc3)nc21 | 20 nM | 3 nM | Ki [3]: 0.25 nM; Ki [4]: 0.04 nM; Ki [5]: 1590 nM; Ki [6]: 170 nM; Ki (Angiopoietin-1 receptor): 1160 nM |
| COC(C)(C)CCn1nc(Nc2c(C)cccc2C)c2cnc(Nc3ccc(N4CCNCC4)cc3)nc21 | – | – | Vd [7]: 20.3 L/kg; MRT [8]: 3.5 h; clearance [9]: 95 mL/min/kg; AUC [10]: 104 ng·h/mL |
| O=C(Cn1nc(Nc2c(Cl)cccc2Cl)c2cnc(Nc3ccccc3)nc21)N1CCOCC1 | 140 nM | 70 nM | – |
| ON1CCN(CCn2nc(Nc3c(Cl)cccc3Cl)c3cnc(Nc4ccccc4)nc32)CC1 | 30 nM | 50 nM | – |
| CN(C)C(=O)Cn1nc(Nc2c(Cl)cccc2Cl)c2cnc(Nc3ccccc3)nc21 | 90 nM | 30 nM | – |
| CCN(CC)CCCn1nc(Nc2c(C)cccc2C)c2cnc(Nc3ccccc3)nc21 | 140 nM | 40 nM | – |
| CN(C)CCCn1nc(Nc2c(Cl)cccc2Cl)c2cnc(Nc3ccccc3)nc21 | 20 nM | 5 nM | – |

| SMILES | IC50 (Activated CDC42 kinase 1 [1]) | Ki (Activated CDC42 kinase 1 [2]) | other results |
| --- | --- | --- | --- |
| COC(C)(C)CCn1nc(Nc2ccccc2)c2cnc(Nc3ccc(N4CCN(C)CC4)cc3)nc21 | 2100 nM | 400 nM | – |
| CN(C)CCn1nc(Nc2c(Cl)cccc2Cl)c2cnc(Nc3ccccc3)nc21 | 140 nM | 5 nM | – |
| CCOc1ccccc1Oc1nc(Nc2ccc(N3CCNCC3)cc2)ncc1C(=O)Nc1c(C)cccc1C | 100 nM | 20 nM | Ki [3]: 78 nM; AUC [11]: 76 ng·h/mL; Ki [4]: 13 nM; Ki [5]: > 25000 nM; clearance [12]: 63.3 mL/min/kg; Ki [6]: 74 nM; Ki (Angiopoietin-1 receptor): > 8300 nM |
| COC(C)(C)CCn1nc(Nc2c(C)cc(C)cc2C)c2cnc(Nc3ccccc3)nc21 | – | > 2500 nM | – |
| Cc1cccc(C)c1Nc1nn(CCCN(C)C)c2nc(Nc3ccccc3)ncc12 | 40 nM | 30 nM | – |
| COC(C)(C)CCn1nc(Nc2c(C)cccc2C)c2cnc(Nc3ccc(OCCCN4CCCCC4)c(F)c3)nc21 | 60 nM | 3 nM | Vd [7]: 7.5 L/kg; MRT [8]: 2 h; clearance [9]: 58.3 mL/min/kg; AUC [10]: 148 ng·h/mL |
| COC(C)(C)CCn1nc(Nc2c(Cl)cccc2Cl)c2cnc(Nc3ccccc3)nc21 | 40 nM | 7 nM | – |
| COC(C)(C)CCn1nc(Nc2c(C)cc(F)cc2C)c2cnc(Nc3ccccc3)nc21 | 5500 nM | 26 nM | – |
| Cc1cccc(C)c1Nc1nn(CCCN2CCCC2)c2nc(Nc3ccccc3)ncc12 | 300 nM | 100 nM | – |
| Cc1cccc(C)c1Nc1nn(CCN2CCOCC2)c2nc(Nc3ccccc3)ncc12 | 70 nM | 50 nM | – |
| COC(C)(C)CCn1nc(Nc2c(C)cc(F)cc2C)c2cnc(Nc3ccc(N4CCN(C)CC4)cc3)nc21 | 20 nM | 10 nM | – |
| OC[C@H](O)CCn1nc(Nc2c(Cl)cccc2Cl)c2cnc(Nc3ccccc3)nc21 | 20 nM | 10 nM | bioavailability [13]: 30% |
| OC[C@H]1CCCN1CCn1nc(Nc2c(Cl)cccc2Cl)c2cnc(Nc3ccccc3)nc21 | 50 nM | 30 nM | – |
| Cc1cccc(C)c1Nc1nn(CC[C@@H](O)CN(C)C)c2nc(Nc3ccccc3)ncc12 | 190 nM | 80 nM | – |
| COC(C)(C)CCn1nc(Nc2c(C)cc(C)cc2C)c2cnc(Nc3ccc(N4CCN(C)CC4)cc3)nc21 | 50 nM | 12 nM | – |
